# Bioassay records as filed in PubChem BioAssay.
# NF-kB expr up = NF-kB expression increase, human neuronal cells; actives 1.6% (n = 190,000); fold change at 12.5 µM; NF-kB reporter expression; active compounds read high; in the data active = fold change above about 3.3
# FLuc stim CS = affects firefly luciferase, flagging false hits in luciferase stimulation screens; P08659; ATPlite luciferase biochemical, luminescence, 10 min; 0 = ATP-free wells, 1 = DMSO control; activation factor at 10 µM; 200,000 tested, under 10 active; AID 1027;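 active = luciferase activation factor, scaled between plate controls, of at least 2 with compound at 10 µM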
# Target sequence (P08659 whole entry, looked up): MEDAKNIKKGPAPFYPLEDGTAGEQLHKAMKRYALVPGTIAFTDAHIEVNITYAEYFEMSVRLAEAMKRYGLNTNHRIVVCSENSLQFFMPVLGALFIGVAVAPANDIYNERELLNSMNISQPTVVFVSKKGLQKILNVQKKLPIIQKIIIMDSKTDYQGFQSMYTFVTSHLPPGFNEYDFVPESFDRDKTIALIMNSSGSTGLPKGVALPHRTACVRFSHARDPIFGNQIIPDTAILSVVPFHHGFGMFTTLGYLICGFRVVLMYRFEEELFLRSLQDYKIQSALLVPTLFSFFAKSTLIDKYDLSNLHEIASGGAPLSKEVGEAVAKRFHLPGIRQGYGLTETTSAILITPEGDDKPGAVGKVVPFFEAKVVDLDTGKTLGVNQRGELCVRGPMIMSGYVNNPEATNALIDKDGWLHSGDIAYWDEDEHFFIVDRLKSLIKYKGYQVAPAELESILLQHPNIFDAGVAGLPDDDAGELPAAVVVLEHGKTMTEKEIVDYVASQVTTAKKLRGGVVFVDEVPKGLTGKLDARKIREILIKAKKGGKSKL
#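 assay system = Luciferase/luciferin detection reagent, cell-free biochemical luciferase assay | also added = ATP substrate | times = 10 min post-reagent at room temperature | measured by = luminescence from luciferase reaction | measure = luciferase activation, seen as luminescence increase over controls | benchmarks = low control with PBS replacing ATP, high control enzyme plus ATP without compound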
# STAT1 act = STAT1 signaling activation | NIH 3T3 STAT1-luciferase reporter, IFN-gamma, luminescence; 100% = IFN-gamma alone, no compound | activation (% of control), % at 5.5 µM | actives 2.6% (n = 200,000) | AID 932;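 active = activation above the screen-wide mean activation plus 3 SD, cut at about 130% in these data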;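 note: raw ratio to IFN-gamma control signal so 100% means no change and 0% no light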
# APP 5'UTR act = activates APP 5'UTR luciferase reporter; SH-SY5Y APP 5'UTR luciferase reporter, luminescence; zero percent = DMSO vehicle wells; activation, % at 2 µM; actives 1% (n = 190,000);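 active = activation above a set limit, based on mean plus 3 SD of controls, cut at about 140% in these data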
# FLuc inh counter = counter-screen for luciferase assay inhibitors: firefly luciferase inhibition | P08659 | ATPLite firefly luciferase biochemical luminescence, 10 min | inhibition, % at 10 µM | actives 1.5% (n = 200,000) | AID 1006;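 active = inhibition above about 50% when tested at 10 µM, limit read from the data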
# APP 5UTR inh = APP translation inhibition. SH-SY5Y APP 5'UTR-luciferase reporter, luminescence. inhibition, % at 2 µM. actives 0.82% (n = 190,000). AID 1285;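 active = inhibition above a set limit, derived from the sample mean plus 3 SD, cut at about 45% in these data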
# * = called active by the depositor; x = no result given. Sampled rows, rich in hits. Any-hit rate of the full collection: about 4.8%.
SMILES,NF-kB expr up,FLuc stim CS,STAT1 act,APP 5'UTR act,FLuc inh counter,APP 5UTR inh
O=C(NCCN1CCOCC1)c1cc(-c2cccs2)on1,5.76*,1,115.6,19.6,-2.4,-19.6
CCCn1nnc(NC(=O)c2ccc(OCC)c(Cl)c2)n1,1.2,0.9,93.9,14.1,10.2,-14.1
COc1ccc(C(=O)c2c[nH]c3ccccc23)cc1,3.52*,0.4,133.7*,96.4,63.5*,-96.4
COc1cc(/C=C/[N+](=O)[O-])ccc1OCc1cccc(C(=O)O)c1,4.36*,0.6,16.8,-57.9,36.0,57.9*
Cc1cccc(N2CCN(Cc3cn(C)nc3-c3ccccc3F)CC2)n1,0.85,1.1,95.2,-74.0,-5.7,74.0*
COc1ccc(-c2nnc(-c3cccs3)o2)cc1OC,2.79,0.7,149.7*,115.6,29.7,-115.6
Cc1ncsc1CCSc1nc2ccccc2c(=O)n1C,0.51,1,83.7,-4.6,0.1,4.6
CC(=O)c1ccc(NC(=O)Nc2ccc3c(c2)nc(C)n3C)cc1,1.95,0.9,128.2,41.4,8.4,-41.4
CN(C)c1ccc(/C=N/NC(=O)c2sccc2-n2cccc2)cc1,1.23,0.9,129.6*,10.2,10.4,-10.2
COc1ccc(-c2ccc(SCC(=O)Nc3nnc(C)s3)nn2)cc1,1.86,0.4,120.2,5.1,63.8*,-5.1
CCCCCCCCn1cnc2c(N)c(C)c(C)cc21,4.54*,1,111.9,-6.4,-2.2,6.4
Cc1ccc(NC(=O)c2c(C)nc(Nc3nc4ccccc4o3)nc2C)cc1,0.9,1,93.1,-9.9,-0.7,9.9
CC(C)NC(=O)c1cc(-c2cccs2)on1,3.97*,0.9,122.4,61.6,7.9,-61.6
C=CCSc1n[nH]c(-c2ccc(OC)cc2)n1,2.65,0.8,140.5*,56.2,20.5,-56.2
Cc1ccccc1NC(=O)c1cnc2ccccn2c1=O,1.82,0.2,85.0,104.5,82.3*,-104.5
Cc1ccc(C(=O)N2c3ccccc3CC2C)o1 (configuration not stated),1.05,0.5,148.5*,133.5,46.1,-133.5
COc1ccc(C(=O)Nc2ccccc2C(=O)N/N=C/c2cccc3ccccc23)cc1,4.17*,0,65.0,100.7,97.2*,-100.7
Fc1cccc2sc(N3CCCCC3)nc12,1.09,0.8,118.9,39.0,18.3,-39.0
O=C(CSc1nnc(CNc2ccc(Cl)cc2)o1)Nc1nc2c(s1)CCCC2,0.98,1,98.4,35.8,-2.4,-9.4
C/C(=N/NC(=O)c1ccccn1)c1ccco1,1.98,0.3,108.0,111.3,70.0*,-111.3
OCC1(Cc2ccccc2)CCN(CCCC2CCCC2)CC1,0.78,1,98.6,3.1,-4.5,-3.1
Cc1cc(NC(=O)c2noc3c2CCCCC3)no1,1.29,0.8,121.8,31.4,20.7,-31.4
O=C(Nc1ccon1)c1ccc(Cl)s1,1.2,1,101.9,3.8,-3.4,-3.8
CC1C(=O)NN=C1C(=O)N/N=C/c1cccs1 (configuration not stated),1.23,0.9,108.2,21.5,8.8,-21.5
O=C(NC1CCCCC1)C1Cc2ccccc2CN1S(=O)(=O)c1ccc(F)cc1 (configuration not stated),0.84,1.1,101.3,7.8,-5.5,-7.8
SMILES,NF-kB expr up,FLuc stim CS,STAT1 act,APP 5'UTR act,FLuc inh counter,APP 5UTR inh
O=c1c2ccccc2nc(/C=C/c2ccc([N+](=O)[O-])cc2)n1CCCO,0.44,1,107.5,-5.7,-3.2,5.7
CCOC(=O)c1cc(-c2ccccc2)sc1NC(=O)C(C)C,0.82,1,97.0,23.5,1.0,-23.5
CCOc1ccc(-c2ccc(SCC(=O)NCC3CCCO3)nn2)cc1 (configuration not stated),2.13,0.3,117.0,68.8,72.0*,-68.8
Cn1c(N/N=C/c2c[nH]c3ccccc23)nc2ccccc21,2.21,0.6,119.6,81.3,37.9,-81.3
CCOC(=O)c1[nH]c(C)c(C(=O)Nc2cc(OC)ccc2OC)c1C,1.48,1,92.9,-91.1,-1.1,91.1*
COc1ccc(Cn2cnc3c(N)c(C)c(C)cc32)cc1,1.03,1.1,97.7,-4.9,-5.9,4.9
Cc1[nH]n(-c2ccc([N+](=O)[O-])cc2)c(=O)c1C=NCCc1c(C)[nH]c2ccccc12,0.69,1,99.4,-4.4,0.7,4.4
COc1cc(NC(=O)c2cc(C(C)C)on2)c(OC)cc1Cl,0.96,1,99.6,8.9,-0.6,-8.9
COc1ccc(NC(=O)c2c(Cl)nc3ccccn23)cc1,1.01,0.9,133.9*,45.4,10.9,-45.4
